# Data from paper PMC5116011 (The Journal of antibiotics, 2016).
# Where two headings read alike, the source gives them in different places.
# Tests used:
# E. faecalis ATCC33186 = assay: MIC, microbroth dilution in Mueller-Hinton broth; type: cell-based; details: Enterococcus faecalis, ATCC33186, read-out: MIC EF
# In short: (§1)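 CLSI broth microdilution in cation-adjusted Mueller-Hinton broth. Inocula were grown from MH agar colonies in MH broth, with a final inoculum of 10^5 CFU/ml. Test compound final range was 200–0.2 µg/ml, incubated 37°C for 18–20 h. MIC was the lowest concentration preventing visible growth. Runs were at least duplicate, and the mean MIC was reported.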
# S. pyogenes ATCC700294 = assay: MIC, microbroth dilution in Mueller-Hinton broth; type: cell-based; details: Streptococcus pyogenes, ATCC700294, read-out: MIC SPy
# In short: as §1
# S. pneumoniae R6 = assay: MIC, microbroth dilution in Mueller-Hinton broth; type: cell-based; details: Streptococcus pneumoniae, R6, read-out: MIC SP
# In short: as §1
# B. anthracis sterne = assay: microbe, parasite or virus in culture; type: cell-based; details: Bacillus anthracis, read-out: MIC BA
# B. subtilis ATCC23857 = assay: MIC, microbroth dilution in Mueller-Hinton broth; type: cell-based; details: Bacillus subtilis, ATCC23857, read-out: MIC BS
# In short: as §1
# [1] = system: S. aureus -ATCC29213 (MSSA); assay: MIC, microbroth dilution in Mueller-Hinton broth; type: cell-based; details: Staphylococcus aureus, read-out: MIC MSSA
# In short: as §1
# S. aureus NRS 70 (MRSA) = assay: MIC, microbroth dilution in Mueller-Hinton broth; type: cell-based; details: Staphylococcus aureus, MRSA|NRS70, read-out: MIC MRSA
# In short: as §1
# E. coli BW25113 = assay: MIC, microbroth dilution in Mueller-Hinton broth; type: cell-based, Escherichia coli; details: for MIC EC MH+BP/CCCP / MIC EC + / MIC EC: E. coli BW25113; for MIC EC MH+BP/CCCP: MH broth with 30 µg/ml 2,2′-bipyridyl and 50 µg/ml CCCP; for MIC EC +: with clavulanic acid (6µg/ml); for MIC: Escherichia coli
# [2] = system: E. coli BW25113 ΔtolC derivative JW5503-1; assay: MIC, microbroth dilution in Mueller-Hinton broth; type: cell-based, Escherichia coli; details: for MIC: Escherichia coli
# P. vulgaris ATCC 33420 = assay: MIC, microbroth dilution in Mueller-Hinton broth; type: cell-based; details: Proteus vulgaris, ATCC33420, read-out: MIC PV
# P. mirabilis ATCC 25933 = assay: MIC, microbroth dilution in Mueller-Hinton broth; type: cell-based; details: Proteus mirabilis, ATCC25933, read-out: MIC PM
# P. aeruginosa PA01 = assay: MIC, microbroth dilution in Mueller-Hinton broth; type: cell-based, Pseudomonas aeruginosa; details: for MIC PA MH+BP/CCCP: MH broth with 30 µg/ml 2,2′-bipyridyl and 50 µg/ml CCCP; for MIC PA +: with clavulanic acid (6µg/ml); for MIC: Pseudomonas aeruginosa
# [3] = system: E. coli BW25113 ΔampC derivative JW4111-2; type: cell-based, Escherichia coli; details: for MIC: Escherichia coli, BW25113, read-out: MIC ECΔampC −
# [4] = BW25113, read-out: MIC EC, E. coli BW25113, Mueller-Hinton broth (Table 2)
# [5] = BW25113, read-out: MIC ECΔtolC MH
# [6] = BW25113, read-out: MIC ECΔtolC MH+BP
Structure (SMILES),MIC (E. faecalis ATCC33186) [µg/mL],MIC (S. pyogenes ATCC700294) [µg/mL],MIC (S. pneumoniae R6) [µg/mL],MIC (B. anthracis sterne) [µg/mL],MIC (B. subtilis ATCC23857) [µg/mL],MIC [1] [µg/mL],MIC (S. aureus NRS 70 (MRSA)) [µg/mL],MIC EC MH+BP/CCCP (E. coli BW25113) [µg/mL],MIC EC + (E. coli BW25113) [µg/mL],MIC (E. coli BW25113; [4]) [µg/mL],MIC ECΔtolC MH+BP/CCCP [2] [µg/mL],MIC ECΔtolC MH+CCCP [2] [µg/mL],MIC (P. vulgaris ATCC 33420) [µg/mL],MIC (P. mirabilis ATCC 25933) [µg/mL],MIC PA MH+BP/CCCP (P. aeruginosa PA01; P. aeruginosa PA01) [µg/mL],MIC PA + (P. aeruginosa PA01; P. aeruginosa PA01) [µg/mL],"MIC (P. aeruginosa PA01; PA01, read-out: MIC PA) [µg/mL]","MIC (P. aeruginosa PA01; PA01, read-out: MIC PA MH) [µg/mL]","MIC (P. aeruginosa PA01; PA01, read-out: MIC PA MH+CCCP) [µg/mL]",MIC ECΔampC + [3] [µg/mL],further results
CC1(C)SC2C(NC(=O)C(NC(=O)C3=C(O)C4CCCN4C3=O)c3ccccc3)C(=O)N2C1C(=O)O (centres unmarked) [Compound 2780],25,0.78,0.39,1.56,0.78,0.39,50,25,50,200,3.13,3.13,12.5,1.56,6.25,12.5,25,25,6.25,3.13,"MIC ([2]; BW25113, read-out: MIC ECΔtolC): 6.25 µg/mL; MIC [2, 5]: 6.25 µg/mL; MIC [2, 6]: 6.25 µg/mL; MIC (P. aeruginosa PA01; PA01, read-out: MIC PA MH+BP): 25 µg/mL; MIC (P. aeruginosa PA01; PA01, read-out: MIC PA −): 25 µg/mL; MIC [3]: 12.5 µg/mL"
CC1(C)SC2C(NC(=O)C(NC(=O)C3=C(O)C4(CC4)NC3=O)c3ccccc3)C(=O)N2C1C(=O)O (centres unmarked) [Compound 2833],12.5,0.78,< 0.2,1.56,0.39,< 0.2,25,6.25,12.5,100,0.78,1.56,100,6.25,12.5,6.25,25,25,12.5,6.25,"MIC ([2]; BW25113, read-out: MIC ECΔtolC): 3.13 µg/mL; MIC [2, 5]: 3.13 µg/mL; MIC [2, 6]: 1.56 µg/mL; MIC (P. aeruginosa PA01; PA01, read-out: MIC PA MH+BP): 25 µg/mL; MIC [3]: 12.5 µg/mL"
CC1(C)SC2C(NC(=O)C(NC(=O)C3=C(O)C(Cc4ccc([N+](=O)[O-])cc4)NC3=O)c3ccccc3)C(=O)N2C1C(=O)O (centres unmarked) [Compound 2835],25,0.78,< 0.2,3.13,< 0.2,< 0.2,25,12.5,6.25,100,0.78,1.56,25,25,12.5,6.25,25,25,12.5,12.5,"MIC ([2]; BW25113, read-out: MIC ECΔtolC): 3.13 µg/mL; MIC [2, 5]: 3.13 µg/mL; MIC [2, 6]: 1.56 µg/mL; MIC (P. aeruginosa PA01; PA01, read-out: MIC PA MH+BP): 25 µg/mL"
CC1(C)SC2C(NC(=O)C(NC(=O)C3=C(O)C(Cc4ccc(O)cc4)NC3=O)c3ccccc3)C(=O)N2C1C(=O)O (centres unmarked) [Compound 2918],25,1.56,0.39,6.25,3.13,0.78,50,6.25,12.5,6.25 to 12.5,0.78,0.78,6.25,6.25,6.25,6.25,50,50,6.25,6.25,"MIC EC (E. coli BW25113; Mueller-Hinton broth (Table 2)): 6.25 µg/mL; MIC ([2]; BW25113, read-out: MIC ECΔtolC): 6.25 µg/mL; MIC [2, 5]: 1.56 µg/mL; MIC [2, 6]: 1.56 µg/mL; MIC (P. aeruginosa PA01; PA01, read-out: MIC PA MH+BP): 25 µg/mL"
CC1(C)SC2C(NC(=O)C(NC(=O)C3=C(O)CN(c4ccccc4)C3=O)c3ccccc3)C(=O)N2C1C(=O)O (centres unmarked) [Compound 2919],25,0.78,< 0.2,3.13,1.56,0.78,50,25,50,6.25 to 12.5,1.56,3.13,25,50,12.5,12.5,50,50,25,6.25,"MIC EC (E. coli BW25113; Mueller-Hinton broth (Table 2)): 12.5 µg/mL; MIC ([2]; BW25113, read-out: MIC ECΔtolC): 3.13 µg/mL; MIC [2, 5]: 6.25 µg/mL; MIC [2, 6]: 3.13 µg/mL; MIC (P. aeruginosa PA01; PA01, read-out: MIC PA MH+BP): 50 µg/mL; MIC [3]: 12.5 µg/mL"
CC1(C)SC2C(NC(=O)C(NC(=O)C3=C(O)C(Cc4ccco4)NC3=O)c3ccccc3)C(=O)N2C1C(=O)O (centres unmarked) [Compound 3002],25,0.39,0.39,3.13,1.56,0.78,50,1.56,6.25,6.25 to 12.5,0.78,1.56,25,1.56,3.13,3.13,12.5,12.5,6.25,6.25,"MIC EC (E. coli BW25113; Mueller-Hinton broth (Table 2)): 6.25 µg/mL; MIC (P. aeruginosa PA01; PA01, read-out: MIC PA MH+BP): 12.5 µg/mL; MIC (P. aeruginosa PA01; PA01, read-out: MIC PA −): 12.5 µg/mL"
"CC1(C)S[C@@H]2[C@H](NC(=O)[C@H](N)c3ccccc3)C(=O)N2[C@H]1C(=O)O [ampicillin, reference compound]",3.13,< 0.2,< 0.2,< 0.2,< 0.2,< 0.2,50,0.78,1.56,3.13,0.39,1.56,100,3.13,–,100,> 200,> 200,> 200,1.56,"MIC PA (P. aeruginosa PA01; P. aeruginosa PA01, Mueller-Hinton broth (Table 2)): >200 µg/mL; MIC (P. aeruginosa PA01; PA01, read-out: MIC PA MH+BP): > 200 µg/mL; MIC (P. aeruginosa PA01; PA01, read-out: MIC PA −): > 200 µg/mL"
"CCN1CCN(C(=O)N[C@@H](C(=O)N[C@@H]2C(=O)N3[C@@H]2SC(C)(C)[C@@H]3C(=O)O)c2ccccc2)C(=O)C1=O [piperacillin, reference compound]",3.13,< 0.2,< 0.2,0.39,0.39,< 0.2,25,0.78,3.13,–,–,–,1.56,0.19,3.13,3.13,–,–,3.13,1.56,"MIC (E. coli BW25113; BW25113, read-out: MIC EC MH+BP): 1.56 µg/mL; MIC ([2]; BW25113, read-out: MIC ECΔtolC): 1.56 µg/mL; MIC [2, 5]: 0.09 µg/mL; MIC [2, 6]: 0.09 µg/mL; MIC [3]: 1.56 µg/mL"
